A selection: hits, their analogues and other compounds. The true share with any hit is near 0.83%.
RGS8-Gao reg – RGS8-Galphao binding modulators, primary screen, biochemical, multiplexed bead flow cytometry | Guanine nucleotide-binding protein G(o) subunit alpha (Homo sapiens), P09471 | AID 1423, 2008 | actives 0.34% (n = 220,000) | actives lie on both sides | response (percent of control binding), % at 10 µM; in the data active = response below about 60% or above about 140%; inactive = in between;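 also: Galphao activated as the GDP aluminium fluoride complex binding bead-coupled RGS8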
Target sequence (P09471 whole entry, looked up): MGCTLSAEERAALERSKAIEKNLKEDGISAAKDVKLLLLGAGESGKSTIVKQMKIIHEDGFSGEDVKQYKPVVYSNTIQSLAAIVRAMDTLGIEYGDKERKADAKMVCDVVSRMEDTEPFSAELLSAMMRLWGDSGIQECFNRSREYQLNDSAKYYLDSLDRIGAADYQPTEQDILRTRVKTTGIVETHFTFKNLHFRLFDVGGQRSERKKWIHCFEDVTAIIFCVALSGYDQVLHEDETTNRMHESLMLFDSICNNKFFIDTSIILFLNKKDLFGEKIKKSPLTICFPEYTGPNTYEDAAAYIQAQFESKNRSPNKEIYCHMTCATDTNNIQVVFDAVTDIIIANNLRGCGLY
RGS7-Gao reg – RGS7-Galphao binding modulators, primary screen, biochemical, multiplexed bead flow cytometry. Guanine nucleotide-binding protein G(o) subunit alpha (Homo sapiens), P09471. actives lie on both sides. binding response (% of control), % at 10 µM. actives 0.35% (n = 220,000); in the data active = binding response below about 49% or above about 150%; inconclusive = no clear call, values can overlap the other calls; inactive = in between;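 also: fluorescent Galphao held in activated GDP-AlF4 state binding bead-coupled RGS7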
RGS16-Gao HTS – modulators of RGS16 binding to Galphao, primary screen, biochemical, human proteins, multiplexed bead flow cytometry | bead-based flow cytometry RGS16-Galphao binding, fluorescence; actives lie on both sides | binding response (% of control), % at 10 µM | actives 0.38% (n = 220,000);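 also: Galphao activated by GDP with aluminum fluoride before binding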
ABCG2 inh – ABCG2 efflux pump inhibitors, primary screen, multiplex with ABCB1, IgMXP3 cells, flow cytometry. actives 0.1% (n = 190,000). Broad substrate specificity ATP-binding cassette transporter ABCG2 (Homo sapiens), Q9UNQ0. inhibition, % at 6.6 µM. JC-1 efflux;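 active = inhibition above 80%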;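 also: 0% = DMSO and 100% = nicardipine control wells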
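Assay system – ABCG2 IgMXP3 and barcoded ABCB1 CCRF-Adr cell mix · Input – 3 million cells/mL in well · Reagent – JC-1 fluorescent substrate · Compound – single test compound dose, 6.6 µM final · Timing – 10 min exposure at 25 °C with rotation, no wash · Detection – flow cytometry of retained JC-1 fluorescence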
ABCB1 block – ABCB1 efflux pump inhibitors, primary screen, cell-based, multiplex, flow cytometry, ABCG2 counter-screen. actives 0.067% (n = 190,000). inhibition, % at 6.6 µM. CCRF-Adr cells, JC-1 efflux. ATP-dependent translocase ABCB1 (Homo sapiens), P08183; in the data active = inhibition above about 40%;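 also: 0% = vehicle and 100% = reference inhibitor; higher value means more JC-1 retained so stronger ABCB1 efflux block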
RGS4-Gao reg – modulators of RGS4 binding to Galphao, primary screen, biochemical, multiplexed bead flow cytometry; Guanine nucleotide-binding protein G(o) subunit alpha (Homo sapiens), P09471; actives lie on both sides; binding response (% of control), % at 10 µM; actives 0.33% (n = 220,000); AID 1415, 2008; in the data active = binding response below about 49% or above about 150%; inactive = in between;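 also: fluorescent Galphao activated with aluminum fluoride binding bead-coupled RGS4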
RGS4-Gao HTS – modulators of RGS–Galpha-o binding, primary screen, biochemical, multiplexed beads, flow cytometry, RGS4/7/8/16/19; AID 1504, 2009; actives 99% (n = 1,600); shares compounds with RGS16-Gao HTS; RGS4–Galpha-o binding response, % at 10 µM; multiplexed bead flow cytometry;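 also: fluorescently labeled Galpha-o bound to GDP with aluminium fluoride binding biotinylated RGS beads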
Target sequence (P09471 whole entry, looked up): as above
Target sequence (P49798 whole entry, looked up): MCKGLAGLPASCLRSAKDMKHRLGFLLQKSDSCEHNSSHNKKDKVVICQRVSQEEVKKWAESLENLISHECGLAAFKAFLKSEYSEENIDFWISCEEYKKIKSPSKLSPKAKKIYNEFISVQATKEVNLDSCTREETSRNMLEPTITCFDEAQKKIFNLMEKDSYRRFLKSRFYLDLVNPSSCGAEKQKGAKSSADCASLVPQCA
Avidin counter – disruption of biotin probe capture by avidin, counter-screen for RGS protein interaction modulators, biochemical, flow cytometry, bead-based; shares compounds with RGS16-Gao HTS; 1,700 tested, under 10 active; inhibition, % at 10 µM; streptavidin beads, fluorescein-biotin binding; AID 1783, 2009;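 active = inhibition above 50%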;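 also: median green fluorescence of gated singlet beads compared with DMSO control wells; 0% = DMSO wells and 100% = complete loss of bead fluorescence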
RGS8-Gao confirm – RGS8-Galphao binding modulators, confirmation, biochemical, multiplexed bead flow cytometry, single concentration | shares compounds with RGS16-Gao HTS | bead-based flow cytometry RGS8-Galphao binding, fluorescence; actives lie on both sides | binding response (% of control), % at 10 µM | actives 3% (n = 1,700); in the data active = binding response below about 72% or above about 130%; inactive = in between;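 also: Galphao activated as GDP AlF4 complex before binding bead RGS8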
RGS7-Gao single – RGS7-Galphao binding modulators, confirmation, biochemical, multiplexed bead flow cytometry, single concentration | bead-based flow cytometry RGS7-Galphao binding; actives lie on both sides | shares compounds with RGS16-Gao HTS | response (percent of control binding), % at 10 µM | actives 7.8% (n = 1,700); in the data active = response below about 75% or above about 130%; inactive = in between;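 also: fluorescent Galphao activated with GDP and aluminum fluoride binding bead-coupled RGS7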
RGS16-Gao conf – modulators of RGS16-Galphao protein binding, confirmation, biochemical, single concentration, multiplexed bead flow cytometry. shares compounds with RGS16-Gao HTS. bead-based flow cytometry; actives lie on both sides. response (% of control binding), % at 10 µM. actives 4% (n = 1,700). AID 1838, 2009; in the data active = response below about 74% or above about 130%; inactive = in between;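 also: Galphao activated as the GDP aluminium fluoride complex binding bead-coupled RGS16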
RGS4-Gao single – modulators of RGS4-Galphao protein binding, confirmation, biochemical, single concentration, multiplexed bead flow cytometry; actives 4% (n = 1,700); binding response (% of control), % at 10 µM; AID 1840, 2009; shares compounds with RGS16-Gao HTS; actives lie on both sides; in the data active = binding response below about 74% or above about 130%; inactive = in between
RGS19-Gao single – regulators of RGS19-Galphao binding, confirmation, biochemical, single point, multiplexed bead flow cytometry; shares compounds with RGS16-Gao HTS; bead-based flow cytometry RGS19-Galphao binding; actives lie on both sides; response (percent of control binding), % at 10 µM; actives 5% (n = 1,700); AID 1841, 2009; in the data active = response below about 50% or above about 160%; inactive = in between;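 also: 100% = no compound control and 0% = blank background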
Active calls of the source: *; ? = inconclusive; . = no result given; [ ] = another dose, or the depositor's remark. Unless noted, no rule for the calls is given here.

SMILES | RGS8-Gao reg | RGS7-Gao reg | RGS16-Gao HTS | ABCG2 inh | ABCB1 block | RGS4-Gao reg | RGS4-Gao HTS | Avidin counter | RGS8-Gao confirm | RGS7-Gao single | RGS16-Gao conf | RGS4-Gao single | RGS19-Gao single
CCCCC(CCC(=O)O)(C(=O)OCC)c1csc(Nc2ccc(C)cc2)n1 (stereo not given) | 12* | -16* | 10.0* | 1 | 1 | 1.7* | . | 3 | 94 | 92 | 92 | 91 | 75
COc1ccc(/C=N/OCC(=O)N2CCCC2)c(OC)c1 | 96 | 95 | 100 | 1 | 0 | 94 | . | . | . | . | . | . | .
COc1ccc(-n2c(C)c([N+](=O)[O-])c3ccc(O)c(CN4CCCCC4)c32)cc1 | 92 | 79 | -307 | 2 | 1 | 25* | . | 0 | 101 | 108 | 100 | 103 | 84
O=C(c1cccs1)N1CCN(S(=O)(=O)c2ccc(F)cc2)CC1 | 100 | 104 | 103 | 5 | 1 | 103 | . | . | . | . | . | . | .
CCc1cc2c(=O)c(-c3cnn(-c4ccccc4)c3)c(C)oc2cc1OCC(=O)Nc1ccc(F)c(F)c1 | 102 | 106 | 112 | -4 | 0 | 103 | . | . | . | . | . | . | .
COc1ccccc1NC(=O)CSc1nnc(-c2ccncc2)o1 | 101 | 98 | 104 | 8 | 1 | 99 | . | . | . | . | . | . | .
CC(C)[C@H]1CN=C2N(CCNC(=O)CCC3CCCCC3)[C@H](Cc3ccc(O)cc3)CN21 | 101 | 110 | 102 | 0 | 0 | 107 | . | . | . | . | . | . | .
C1CCC(Nc2nc3nonc3nc2N2CCSCC2)C1 | 104 | 112 | 110 | 2 | 1 | 110 | . | . | . | . | . | . | .
CC(C)NC(=O)Cn1nnc(-c2ccc(Cl)cc2)n1 | 98 | 98 | 99 | 11 | 1 | 97 | . | . | . | . | . | . | .
OCc1nc2ccccc2n1CCCOc1ccc(Br)cc1 | 7.0* | 1.2* | -3.6* | 12 | 0 | -3.9* | . | 2 | 101 | 104 | 102 | 104 | 105
O=C(Nc1ccccc1)N1CCCC1 | . | . | . | 0 | 0 | . | . | 2 | 97 | 97 | 98 | 96 | 88
CCN=C1SC(CC(=O)NCC)C(=O)N1CC (stereo not given) | 118 | 213*[activator] | 519 | 0 | 0 | 259*[activator] | . | -1 | 99 | 104 | 103 | 100 | 106
CC1=NN(C(=O)CSCc2ccccc2)C(O)(c2ccc(F)cc2)C1 (stereo not given) | 100 | ? | 99 | 35 | 2 | 100 | . | . | . | . | . | . | .
COc1ccc(-c2cc(-c3nnc(COC(=O)c4ccncc4)o3)c3ccccc3n2)cc1OC | 102 | 103 | 103 | 5 | 1 | 101 | . | . | . | . | . | . | .
CC(C)N1CCC(N2CCN(Cc3ccc(C#CC(C)(C)O)s3)CC2CCO)CC1 (stereo not given) | 84 | 275*[activator] | 98 | -2 | 0 | 142 | 142* | 3 | 100 | 103 | 99 | 100 | 97
CC1=NN(C(=O)CSCc2ccccc2)C(O)(c2ccc(Cl)cc2)C1 (stereo not given) | 59* | 49* | 52 | 6 | 1 | 57 | 57* | 0 | 102 | 105 | 104 | 103 | 107
Cc1ccc(OCCCC(=O)NCc2ccco2)c(C)c1 | 101 | 93 | 100 | 9 | 0 | 101 | . | . | . | . | . | . | .
COCCCNc1ncnc2nc[nH]c12 | 100 | 102 | 78 | -3 | -2 | 101 | . | . | . | . | . | . | .
Cn1c(SCC(=O)c2ccccc2)nnc1-c1ccncc1 | 97 | ? | 95 | 6 | 0 | 100 | . | . | . | . | . | . | .
O=C(CSc1nnc(-c2ccccc2)o1)Nc1ccccc1F | 101 | 173*[activator] | 107 | 3 | 0 | 111 | 111* | 3 | 99 | 95 | 95 | 95 | 74
CCC(C)NC(=O)c1ccc(C2SCC(=O)N2Cc2ccccc2)cc1 (stereo not given) | 105 | 102 | 109 | 30 | -1 | 109 | . | . | . | . | . | . | .
COc1ccc(C[C@H]2CN3C(=NC[C@@H]3C(C)C)N2CCNC(=O)CCC2CCCCC2)cc1 | 20* | 10.0* | 14* | 1 | 1 | 27* | . | 0 | 103 | 136*[activator] | 116 | 126*[activator] | 134
Cc1ccc(C(=O)Nc2ccccc2NC(=O)c2ccc(C)o2)o1 | 60* | 65 | -12 | 5 | 1 | 55 | 55* | -2 | 101 | 98 | 100 | 100 | 118
Cn1c(SCC(=O)c2ccccc2)nnc1-c1cccc(N)c1 | 89 | 77 | -92* | 0 | 0 | 60 | 60* | -1 | 104 | 108 | 106 | 105 | 105
CCc1cc2c(=O)c(-c3cnn(-c4ccccc4)c3)c(C)oc2cc1OCC(=O)Nc1cccc(C)c1 | 129 | 109 | 257*[activator] | -12 | -1 | 109 | 109* | -1 | 104 | 94 | 107 | 102 | 134

Screens (PubChem BioAssay)
